The subject of assay [1] is Syrian golden hamster. The assay is described as follows: Increase of diameter of pigmented spot of flank organs in gonadectomized golden hamster at 1 mg/kg, sc qd for 6 days co-administered with 1 mg/kg of testosterone (reference value: 2.03 +/- 0.63 millimeter). It is filed as functional, Mesocricetus auratus.
The next assay has as its system SK-LU-1. The assay is described as follows: Cytotoxicity against human SKLU1 cells as growth inhibition at 50 uM. In kind it is functional. The procedure, abridged:
(§1)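 Growth inhibition calculated from absorbance as 100 − (sample absorbance / vehicle absorbance × 100).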

Assay [2] concerns Syrian golden hamster. The assay is described as follows: Increase of prostate weight in gonadectomized golden hamster at 1 mg/kg, sc qd for 6 days co-administered with 1 mg/kg of testosterone (reference value: 50.4 +/- 9.9 mg). In kind it is functional, Mesocricetus auratus, Prostate gland.
Another assay concerns PC-3. The assay is described as follows: Cytotoxicity against human PC3 cells assessed as growth inhibition at 50 uM. In kind it is functional. In short, it runs like this:
as §1

In assay [3] the test system is Syrian golden hamster. The assay can be described thus: Increase of seminal vesicles weight in gonadectomized golden hamster at 1 mg/kg, sc qd for 6 days co-administered with 1 mg/kg of testosterone (reference value: 96.11 +/- 12.5 mg). It is filed as functional, Mesocricetus auratus.
The test system of a further assay is MCF7. The assay can be described thus: Cytotoxicity against human MCF7 cells as growth inhibition at 50 uM. It is filed as functional. The procedure, abridged: as §1
Assay [4] relates to Syrian golden hamster. The assay is described as follows: Increase of seminal vesicles weight in gonadectomized golden hamster at 1 mg/kg, sc qd for 6 days (reference value: 96.11 +/- 12.5 mg). In kind it is functional, Mesocricetus auratus.
The test system of assay [5] is Syrian golden hamster. The assay is described as follows: Increase of diameter of pigmented spot of flank organs in gonadectomized golden hamster at 1 mg/kg, sc qd for 6 days (reference value: 2.03 +/- 0.63 millimeter). In kind it is functional, Mesocricetus auratus.
The subject of assay [6] is Syrian golden hamster. The assay is described as follows: Increase of prostate weight in gonadectomized golden hamster at 1 mg/kg, sc qd for 6 days (reference value: 50.4 +/- 9.9 mg). It is filed as functional, Mesocricetus auratus, Prostate gland.

Calls of active or inactive are those of the source. The rule behind the calls is not given here.

Here are results for two compounds from ChEMBL document CHEMBL3734650, “Synthesis and activity of novel 16-dehydropregnenolone acetate derivatives as inhibitors of type 1 5α-reductase and on cancer cell line SK-LU-1” (Bioorg Med Chem, 2015).

`CC(C)(C)NC(=O)[C@H]1CC[C@H]2[C@@H]3CC[C@H]4NC(=O)C=C[C@]4(C)[C@H]3CC[C@]12C` [FINASTERIDE]: the Activity was 3.57 mm in the assay on Syrian golden hamster [1], 69.6 mg in the assay with Syrian golden hamster [2] and 161.4 mg in the assay on Syrian golden hamster [3]. The “growth inhibition (GI)” value in the assay with SK-LU-1, in the assay with PC-3 and in the assay with MCF7 was “inactive” in each case.

`C[C@]12CC[C@H]3[C@@H](CCC4=CC(=O)CC[C@@]43C)[C@@H]1CC[C@@H]2O` [TESTOSTERONE]: the results for the Activity with Syrian golden hamster [4], in the assay with Syrian golden hamster [5] and in the assay with Syrian golden hamster [6] were 200.6 mg, 5.65 mm and 98 mg, respectively.
